According to the EternaBench riboswitch data:

Tested on: MS2 coat protein
Experiment: apparent Kd, MS2 coat protein; higher = weaker binding; RNA-MaP array; FMN 200 µM where present
How it was run: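 The titrant was SNAP-549-labelled MS2 coat protein, run from 0.7 or 1.5 nM in doubling steps to 3 µM. It was applied to designs transcribed by stalled E. coli RNA polymerase on Illumina sequencing-chip clusters, without ligand first and then with constant ligand, in 100 mM Tris-HCl pH 7.5, 80 mM KCl, 4 mM MgCl2, BSA, DTT, yeast tRNA and Tween-20. The apparent Kd is the median of filtered per-cluster binding-curve fits, with green signal normalised to red-channel RNA signal and control-cluster median Fmax.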

[1] = designed as: OFF switch for flavin mononucleotide, no ligand
[2] = ligand present: flavin mononucleotide, designed as: OFF switch for flavin mononucleotide
[3] = designed as: ON switch for flavin mononucleotide, no ligand
[4] = ligand present: flavin mononucleotide, designed as: ON switch for flavin mononucleotide

UGUGCGUUGAUCUUCGAUCGGUGUACAUGAGGAUCACCCAUGUAGGAUAUUCAAAGACGCAGAUAGGAGAAGGACAUCGGUUUU
apparent Kd [1]: 18 nM
apparent Kd [2]: 19.8 nM

CCGAAUAAGCAGGAUAUCGUAUCGGAAACGAUACGAGAAGGGUUAACAUGAGGAUCACCCAUGUUCCUUAACGG
apparent Kd [1]: 20.3 nM
apparent Kd [2]: 24.8 nM

GAAAUACAUGAGGAUCACCCAUGUGAGGAUAUGCUAUGGAAAUAAAAAAUAAAACAUAGCAGAAGGUACAAAAG
apparent Kd [1]: 71.5 nM
apparent Kd [2]: 106 nM

UGAUAGGACAGAGGAUAUACGGAUAGGAUCUACUAUCAAACAAGUCCUACAUGAGGAUCACCCAUGUAGAAGGCUGUCCUAUCU
apparent Kd [1]: 16.1 nM
apparent Kd [2]: 22.2 nM

UUCCUCGUUGUGAGGAUAUCGUCCGUGUUUUGUUACGAGAAGGCACAUGAGGAUCACCCAUGUUUUUUGUUUUU
apparent Kd [1]: 39.2 nM
apparent Kd [2]: 77.7 nM

UCGAUGCUAGGAUAUACUAAUAAAACUACUGUAGUGUCUUCACAUGAGGAUCACCCAUGUAGAAGGAGCAUCUA
apparent Kd [1]: 28.3 nM
apparent Kd [2]: 21.8 nM

UGUCGGAGCAGAGGAUAUUACAUGAGGAUCACCCAUGUAUGAACCAAUAGCUGGAAACAGCGAUGUAAGAAGGCUGCUCCGACA
apparent Kd [1]: 10.2 nM
apparent Kd [2]: 124 nM

CAGUGCAAUGUAGGAUAUGCUCAGGAAUACUGAGCAGAAGGACAUGAGGAUCACCCAUGUCAAAUGAAAGAUAAUAAAGCACUG
apparent Kd [1]: 14.6 nM
apparent Kd [2]: 18.9 nM

AGAUAUAACUCAGGAUAUCAGCAUGGGUAGAUCACAUGAGGAUCACCCAUGUGCAUGUCCCGGCAUGAGAAGGGAGUAACGCAA
apparent Kd [3]: 43.2 nM
apparent Kd [4]: 52.2 nM

ACUUGUAAGCAGAAGGCAGUCAUUGUAUUCGUCAUGUAGACAUGAGGAUCACCCAUGUAUAGUACUGAGGAUAUGCAUCGAUAG
apparent Kd [1]: 7.88 nM
apparent Kd [2]: 17.2 nM

ACAUUUAUAUCAGGAUAUACAAUACAAUGAUUAGUAGAAGGGAUUAUUACAUGAGGAUCACCCAUGUCAUGUGUCAUAAUAACC
apparent Kd [1]: 27.6 nM
apparent Kd [2]: 24.1 nM

CUGGUGUGAGGAUAUCAGGACACGUAAGCGGGCGUGUCAAAUGAGAAGGCACAUGAGGAUCACCCAUGUGGGAC
apparent Kd [1]: 34 nM
apparent Kd [2]: 214 nM

CAUGUCUGAGGAUAUCGUUUUUUGUACAUGAGGAUCACCCAUGUCCUAUUUUUUUUAUUUCGAGAAGGCAGUGUAU
apparent Kd [1]: 47.7 nM
apparent Kd [2]: 37.7 nM

GUAGCAUACCGAGGAUAUUCAGGGCUUAUAUAAACAUGAGGAUCACCCAUGUGGCGAAAGCCUAGGGAGAAGGCGGAAUGCUAC
apparent Kd [3]: 14.9 nM
apparent Kd [4]: 13.1 nM

UUCAUGUGAGGAUAUAGUACUCCUUCUAUUAUUAUUGAGUAUUAGAAGGCACAUGAGGAUCACCCAUGUAGUAC
apparent Kd [1]: 29.8 nM
apparent Kd [2]: 43.4 nM

AGGUGACAUGAGGAUCACCCAUGUAAGGAUAUACGGUUAGUGGAGAGUUGGAGGAGAGGUAGAAGGUACGGAGC
apparent Kd [1]: 249 nM
apparent Kd [2]: 194 nM

CGUUUUAAACAAGGAUAUCAUUUGUGUACAAGUUUUACAUGAGGAUCACCCAUGUUAAAUGGUUUUGAGAAGGUGUUUAGAACG
apparent Kd [3]: 31.1 nM
apparent Kd [4]: 25 nM

AUACUCAUGUAAGGAUAUGCAGCCGUUUCGGCUGCAGAAGGUACUAUAAUACAUGAGGAUCACCCAUGUCUCUCGCAUUGCGGG
apparent Kd [3]: 400 nM
apparent Kd [4]: 101 nM

GGAUAGGACAGAGGAUAUACGUGCUAGAGAUACUAGUAAAAUUUCCUCACAUGAGGAUCACCCAUGUAGAAGGCUGUCCUAUCG
apparent Kd [1]: 36.1 nM
apparent Kd [2]: 684 nM

GUGGUACAUGAGGAUCACCCAUGUUAGGAUAUCGCGUGAGGUUUUACUUCCGCACGCGCGAGAAGGGACGUCUU
apparent Kd [1]: 36.2 nM
apparent Kd [2]: 29.5 nM

AAGCAUUGGCUUCUCAUCUACAUGAGGAUCACCCAUGUCGGGAGAAGGAGGCGUUGACAACUAGCCUAGGAUAUCCUAACGUGC
apparent Kd [1]: 6.74 nM
apparent Kd [2]: 7.26 nM

AUCAGCUCGUCAGGAUAUACGUCUCUGCGUCAGCAGUGUGGUAAGAUCACAUGAGGAUCACCCAUGUAGAAGGGACGAGCUGAU
apparent Kd [1]: 42.9 nM
apparent Kd [2]: 691 nM

AAUUGGAUCCAGAAGGCAUGGACGACCCGUCACAUUAACAUGAGGAUCACCCAUGUGAAAACACAUGAGGAUAUGGAUCCUAAA
apparent Kd [3]: 28.7 nM
apparent Kd [4]: 7.44 nM
